Assays:
[1] = Cytotoxicity against human HepG2 cells assessed as reduction in cell viability after 72 hrs by MTT assay; format: toxicity, cell-based
Procedure, shortened: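 HepG2 hepatocarcinoma cells in RPMI with 10% FBS, L-glutamine, penicillin/streptomycin, 37 °C, 6% CO2. Seeded 5.10^3 cells/well, 24 h attachment, then compounds added from DMSO (final under 0.5% v/v) at various concentrations for 72 h, triplicates. Wells checked microscopically for precipitate. MTT 0.5 mg/mL 2 h, formazan dissolved in DMSO, A570 (ref 630 nm). Viability as % of untreated cells; CC50 from dose–response curve.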

[2] = Selectivity index, ratio of CC50 for human HepG2 cells to IC50 for chloroquine/pyrimethamine/proguanil-resistant Plasmodium falciparum K1 infected in human erythrocytes; format: functional
Plasmodium falciparum = test: Antiplasmodial activity against chloroquine/pyrimethamine/proguanil-resistant Plasmodium falciparum K1 infected in human erythrocytes after 72 hrs by SYBR Green 1 dye based fluorescence spectrophotometric method; format: functional, cell-based; settings: K1, 72 h

Q: For `Clc1nc(C(Cl)(Cl)Cl)nc2ccccc12`, which CC50 at 72 h [1] is on record?
A: > 125 µM

Q: And the “Ratio CC50/IC50” value [2]?
A: >2.3

Q: Which results are given for `FC(F)(F)c1cccc(Nc2cc(C(Cl)(Cl)Cl)nc3ccccc23)c1`?
A: IC50 (Plasmodium falciparum): 1.3 µM; CC50 at 72 h [1]: 6.5 µM; Ratio CC50/IC50 [2]: 5

Q: With `Clc1ccc(Sc2nc3ccccc3nc2C(Cl)(Cl)Cl)cc1` as the compound, how does the IC50 (Plasmodium falciparum) read?
A: 0.5 µM

Q: And the CC50 at 72 h [1]?
A: 38.6 µM

Q: What about the “Ratio CC50/IC50” value [2] of the same compound?
A: 77.2

Q: For `Clc1ccc(Nc2cc(C(Cl)(Cl)Cl)nc3ccccc23)c(Cl)c1`, which IC50 (Plasmodium falciparum) is on record?
A: 1.3 µM

Q: What about the CC50 at 72 h [1] of the same compound?
A: 11.7 µM

Q: What about the “Ratio CC50/IC50” value [2] of the same compound?
A: 9

Q: What does the source list for `O=C1C(O)=C([C@H]2CC[C@H](c3ccc(Cl)cc3)CC2)C(=O)c2ccccc21` [ATOVAQUONE]?
A: IC50 (Plasmodium falciparum): 0.001 µM; CC50 at 72 h [1]: > 15.6 µM; Ratio CC50/IC50 [2]: 15600

Q: For `C[C@H]1c2cccc(O)c2C(=O)C2=C(O)[C@]3(O)C(=O)C(C(N)=O)=C(O)[C@@H](N(C)C)[C@@H]3[C@@H](O)[C@@H]21.O` [DOXYCYCLINE], which “Ratio CC50/IC50” value [2] is on record?
A: 3.3
